Data published in PMC3629979 (Molecular imaging, 2010).

Legend:
[1] = test system: U87MG tumor; test: In vivo NIRF optical imaging of U87MG tumor-bearing nude mice; conditions: for nonspecific tumor targeting / accumulation of unconjugated dye: Cy5.5 and Cy7 data not shown; for tumor to muscle ratio, time course: 1, 2 and 4 hours postinjection, in words; for tumor to muscle ratio, time course / tumor to muscle ratio: 0.5 nmol i.v.; for tumor to muscle ratio: light intensity ratio, 4 hours postinjection, mean ± SD, n = 3
[2] = in vivo; conditions: female, athymic nude, mouse, U87MG tumor, iv, 0.5 nmol
[3] = for kidney uptake: 4 hours postinjection, 0.5 nmol i.v., ex vivo imaging, in words; for excretion route: inferred from kidney uptake at 4 hours postinjection
[4] = test system: murine integrin β3; test: Immunofluorescence colocalization in U87MG tumor sections, murine integrin β3; format: in vivo; conditions: 1 nmol i.v., 30 minutes postinjection; frozen tumor sections; one mouse
Summary of the method: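 Single female athymic nude mouse with subcutaneous U87MG xenograft (5 × 10⁶ cells, right front flank; tumours 100 to 300 mm³) given 1 nmol Cy5.5-labelled test compound by tail vein. Killed at 30 min, perfused with 20 mL PBS, tumour frozen-sectioned. Sections incubated 1 h at room temperature with hamster antimouse integrin β3 (1:100), then FITC secondary (1:200). Fluorescence microscopy overlay.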

Compound | nonspecific tumor targeting / accumulation of unconjugated dye [1] | tumor to muscle ratio, time course [1] | tumor to muscle ratio [1] | tissue uptake at 4 h [2] [%ID/g] | kidney uptake [3] | excretion route [3] | other results
CCN1C(=CC=CC=CC=CC2=[N+](CCCCCC(=O)O)c3ccc(S(=O)(=O)O)cc3C2(C)C)C(C)(C)c2cc(S(=O)(=O)[O-])ccc21 [Cy7, reference compound] | relatively high tumor-nonspecific targeting |  |  |  |  |  | 
CC1(C)C(/C=C/C2=C(Oc3ccc(S(=O)(=O)O)cc3)C(=C/C=C3/N(CCCCS(=O)(=O)O)c4ccc(S(=O)(=O)[O-])cc4C3(C)C)/CCC2)=[N+](CCCCCC(=O)O)c2ccc(S(=O)(=O)O)cc21 [IRDye800, reference compound] | only a lower nonspecific tumor accumulation |  |  |  |  |  | 
CC1(C)C(=CC=C2CCCC(C=CC3=[N+](CCCCCC(=O)N[C@@H](CCC(=O)NCCOCCOCCOCCOCCC(=O)NCCCC[C@@H]4NC(=O)[C@@H](Cc5ccccc5)NC(=O)[C@H](CC(=O)O)NC(=O)CNC(=O)[C@H](CCCNC(=N)N)NC4=O)C(=O)NCCOCCOCCOCCOCCC(=O)NCCCC[C@@H]4NC(=O)[C@@H](Cc5ccccc5)NC(=O)[C@H](CC(=O)O)NC(=O)CNC(=O)[C@H](CCCNC(=N)N)NC4=O)c4ccc(S(=O)(=O)O)cc4C3(C)C)=C2Oc2ccc(S(=O)(=O)O)cc2)N(CCCCS(=O)(=O)[O-])c2ccc(S(=O)(=O)O)cc21 [IRDye800-PEG4-RGD2, IRDye800-E[PEG4-c(RGDfK)]2] |  | increased tumor to muscle ratios from 1 to 4 hours | 4.63 ± 0.28 | 5.87 ± 1.21 | high kidney uptake | mainly excreted by the renal route | 
CC1(C)C(=CC=C2CCCC(C=CC3=[N+](CCCCCC(=O)N[C@@H](CCC(=O)NCCCC[C@@H]4NC(=O)[C@@H](Cc5ccccc5)NC(=O)[C@H](CC(=O)O)NC(=O)CNC(=O)[C@H](CCCNC(=N)N)NC4=O)C(=O)NCCCC[C@@H]4NC(=O)[C@@H](Cc5ccccc5)NC(=O)[C@H](CC(=O)O)NC(=O)CNC(=O)[C@H](CCCNC(=N)N)NC4=O)c4ccc(S(=O)(=O)O)cc4C3(C)C)=C2Oc2ccc(S(=O)(=O)O)cc2)N(CCCCS(=O)(=O)[O-])c2ccc(S(=O)(=O)O)cc21 [IRDye800-RGD2, IRDye800-E[c(RGDfK)]2] |  | increased tumor to muscle ratios from 1 to 4 hours | 3.31 ± 0.22 | 2.71 ± 0.77 | high kidney uptake | mainly excreted by the renal route | 
Cy5.5 [reference compound] | relatively high tumor-nonspecific targeting |  |  |  |  |  | 
Cy5.5-E[PEG4-c(RGDfK)]2 [Cy5.5-PEG4-RGD2] |  |  |  |  |  |  | colocalization with murine integrin β3 [4]: good colocalization
